Insulin prom inh: TRM-6 insulin promoter activity inhibition; TRM-6 cells (human fetal islet line), insulin promoter-eGFP reporter, imaging; reporter expression induced with tamoxifen; actives 0.9% (n = 130,000); inhibition, % at 2 µM; AID 1273;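 active = inhibition above the mean plus 3 SD, with well images judged a real hit on visual review, cut at about 60% in these data, passing the limit was not always enough; inconclusive = inhibition over the cutoff but images rejected on review; inactive = inhibition not above the cutoff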
Autophagy HCS: autophagy modulation, high-content screen; MEF GFP-LC3 puncta imaging; test concentration mostly 10 µM; calls only at 10 µM (by protocol); actives 0.98% (n = 190,000);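 active = percentage of spot-positive cells more than 3 SD above its plate mean, without a fluorescence outlier flag or 80% toxicity; inconclusive = no clear call, values can overlap the other calls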
Ins promoter up: MIN6 insulin promoter up-regulation | z-score at 5 µM | actives 0.3% (n = 190,000) | AID 1625 | MIN6 insulin promoter-GFP reporter, high-content imaging; hits give high values;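 active = z-score above 3 at 5 µM with at least 500 cells counted in the well; inconclusive = wells under 500 cells, flagged as cytotoxic or low count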
Dynein cargo inh: dynein cargo transport inhibition; 3617.4 mouse cells, GR-EGFP nuclear translocation imaging; test concentration mostly 20 µM; stimulated with dexamethasone, 1 µM; hits give low values; z-score, hits read low; actives 0.47% (n = 220,000); AID 1381;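 active = plate z-score of nuclear minus cytoplasmic receptor signal below a set negative limit, without overly bright fluorescence or cell loss, cut at about -3.5 in these data, passing the limit was not always enough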;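 also: z-score of nuclear minus cytoplasmic ring GR-EGFP intensity difference per well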
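Buffer or medium: tet-free, stripped-serum medium; reagent: dexamethasone at 1.0 µM final, 30 min; incubation: 48 h induction, 1 h compound, 30 min dex at 37 °C; measured by: formaldehyde fixation, Hoechst nuclear stain, 10x automated fluorescence imaging; read-out: nuclear-to-cytoplasmic GR-EGFP distribution per well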
A number is an active result. In the library only some 2% were active in any assay of this set; here they are far more common.

What do the screens show for `CCSc1ncc(/C=N/Nc2ccccc2)n1C`?
Insulin prom inh: inactive; Autophagy HCS: inactive; Ins promoter up: inactive; Dynein cargo inh: inactive

Results for COc1ccc(Nc2nnc(Cc3ccc(Cl)cc3)c(=O)[nH]2)c(OC)c1 ?
Autophagy HCS: inactive; Ins promoter up: inactive; Dynein cargo inh: inactive

Results for COc1ccc(CC(=O)Nc2nn(C)c3nc4c(C)cccc4cc23)cc1 ?
Ins promoter up: inactive; Dynein cargo inh: inactive

What do the screens show for `CCOCCCNC(=O)C(NC(=O)Cc1cccs1)c1ccc(Cl)cc1` (stereo not drawn)?
Autophagy HCS: inactive; Ins promoter up: inactive; Dynein cargo inh: inactive

How did COc1ccccc1-c1cc(C(F)(F)F)nc(N2CCCC2)n1 do in these assays?
Autophagy HCS: inactive; Ins promoter up: inactive; Dynein cargo inh: inactive

What do the screens show for `CCC1CCc2c(c3ccccc3[nH]c2=O)O1` (stereo not drawn)?
Insulin prom inh: inactive; Autophagy HCS: inactive; Ins promoter up: inactive; Dynein cargo inh: inactive

How did CC1CCCC(NC(=O)CSc2ccc(F)cc2)C1C (stereo not drawn) do in these assays?
Insulin prom inh: inactive; Autophagy HCS: inactive; Ins promoter up: inactive; Dynein cargo inh: inactive

Results for O=C(CNC(=O)c1ccccc1C(=O)O)c1ccccc1 ?
Insulin prom inh: 77.8; Autophagy HCS: inactive; Ins promoter up: inactive; Dynein cargo inh: inactive

What do the screens show for `C=CCNC(=O)c1c2c(nc3ccccc13)-c1ccccc1CC2`?
Insulin prom inh: inactive; Autophagy HCS: inactive; Ins promoter up: 4.5; Dynein cargo inh: inactive

How did O=C(CN1CCOc2ccccc21)NCc1ccc(F)cc1 do in these assays?
Insulin prom inh: 60.0; Autophagy HCS: inactive; Ins promoter up: inactive; Dynein cargo inh: inactive

What do the screens show for `CCn1c(C)nc2cc(C(=O)NNC(=S)NC(=O)c3ccc(OC)cc3)ccc21`?
Autophagy HCS: inactive; Ins promoter up: inactive; Dynein cargo inh: inactive

How did CSC1=NCCN1S(=O)(=O)c1ccc(C)cc1 do in these assays?
Insulin prom inh: 79; Autophagy HCS: inactive; Ins promoter up: inactive; Dynein cargo inh: inactive

Results for CN(CC(=O)N1CCCCC1)S(=O)(=O)c1cccc2cccnc12 ?
Insulin prom inh: 86; Autophagy HCS: inactive; Ins promoter up: inactive; Dynein cargo inh: inactive

How did CC(=O)Nc1ccc(/C=N/Nc2nc3ccccc3[nH]2)cc1 do in these assays?
Autophagy HCS: inactive; Ins promoter up: inactive; Dynein cargo inh: inactive

Results for O=C(/C=C/c1ccccc1)Nc1scc(-c2ccccc2)c1C(=O)O ?
Autophagy HCS: active; Ins promoter up: inactive; Dynein cargo inh: inactive

Results for Cc1cc[n+](-c2ccccc2)c2ccccc12 ?
Autophagy HCS: inactive; Ins promoter up: inactive; Dynein cargo inh: inactive

How did COc1ccc(-c2nnc(SCc3nc4ccccc4c(=O)[nH]3)o2)cc1 do in these assays?
Ins promoter up: inactive; Dynein cargo inh: inactive

Results for CCSc1ncc(/C=N/Nc2ccc([N+](=O)[O-])cc2)n1C ?
Insulin prom inh: inactive; Autophagy HCS: active; Ins promoter up: inactive; Dynein cargo inh: inactive

How did Cc1ccc(N2CC(C(=O)Nc3nccs3)CC2=O)cc1Cl (stereo not drawn) do in these assays?
Autophagy HCS: active; Dynein cargo inh: inactive

What do the screens show for `C[C@H]1CC[C@H]2C(=O)N3[C@H](c4ccccc4Br)[C@@H](C)CC[C@H]3C(=O)N2[C@@H]1c1ccccc1Br`?
Insulin prom inh: inactive; Autophagy HCS: active; Ins promoter up: inactive; Dynein cargo inh: inactive

What do the screens show for `COC(=O)c1c(NC(=O)COC(=O)[C@@H](NS(=O)(=O)c2cccc(Cl)c2)C(C)C)sc2c1CCC2`?
Insulin prom inh: inactive; Autophagy HCS: active; Ins promoter up: inactive; Dynein cargo inh: inactive

What do the screens show for `O=C(O)c1ccccc1C(=O)NCC(O)c1ccccc1` (stereo not drawn)?
Ins promoter up: inactive; Dynein cargo inh: inactive

Results for COc1ccc(-c2nnn(CC(=O)N(Cc3ccc(F)cc3)C(C(=O)NC3CCCC3)c3ccc(F)cc3)n2)cc1 (stereo not drawn) ?
Insulin prom inh: inactive; Autophagy HCS: inactive; Dynein cargo inh: inactive

What do the screens show for `O=C1C(CSCc2ccccc2)NC(=S)N1c1ccccc1` (stereo not drawn)?
Ins promoter up: inactive; Dynein cargo inh: inactive

What do the screens show for `CC(C)(C)NC(=O)CN(C(=O)c1csnn1)c1cccc2c1CCCC2`?
Autophagy HCS: inactive; Ins promoter up: inactive; Dynein cargo inh: inactive

What do the screens show for `CC(=O)N1CCCC(C(=O)c2ccc(Oc3ccccc3)cc2)C1` (stereo not drawn)?
Autophagy HCS: inactive; Dynein cargo inh: inactive

Results for COC(=O)c1ccccc1NC(=O)c1ccc(Cn2cc(Cl)cn2)o1 ?
Insulin prom inh: inactive; Autophagy HCS: inactive; Ins promoter up: inactive; Dynein cargo inh: inactive

Results for CN=C1c2cc3cc(OC)ccc3n2CCN1Cc1ccccc1 ?
Insulin prom inh: inactive; Autophagy HCS: active; Ins promoter up: inactive; Dynein cargo inh: inactive

What do the screens show for `CCOCCCNC(=O)c1cc(C)nn1-c1ccccc1`?
Autophagy HCS: inactive; Ins promoter up: inactive; Dynein cargo inh: inactive

How did Cc1ccc(S(=O)(=O)c2cccc(S(=O)(=O)N3CCCC3)c2)cc1S(=O)(=O)N1CCCC1 do in these assays?
Insulin prom inh: inactive; Autophagy HCS: inactive; Ins promoter up: 3; Dynein cargo inh: inactive

Results for Cc1ccsc1C1C(C#N)=C(N)OC2=C1C(=O)CCC2 (stereo not drawn) ?
Insulin prom inh: inactive; Autophagy HCS: active; Dynein cargo inh: inactive

How did CCC(Sc1nc2cc3c(cc2c(=O)n1Cc1ccco1)OCO3)C(=O)Nc1ccccc1OC (stereo not drawn) do in these assays?
Insulin prom inh: inactive; Autophagy HCS: active; Ins promoter up: inactive; Dynein cargo inh: inactive

What do the screens show for `COCC(=O)Nc1ccc(S(=O)(=O)NCCc2ccccc2)cc1`?
Insulin prom inh: 100.0; Autophagy HCS: inactive; Ins promoter up: inactive; Dynein cargo inh: inactive

How did Cc1ccccc1-n1c(C)cc(/C=N/Nc2ccc([N+](=O)[O-])cn2)c1C do in these assays?
Insulin prom inh: inactive; Autophagy HCS: active; Ins promoter up: inactive; Dynein cargo inh: inactive

How did CC(C)C(=O)NC(=S)Nc1c(Cl)ccc2nsnc12 do in these assays?
Ins promoter up: inactive; Dynein cargo inh: inactive

Results for O=C(c1nn2cccnc2c1Cl)N1CCN(c2ccccc2)CC1 ?
Insulin prom inh: inactive; Autophagy HCS: active; Ins promoter up: inactive; Dynein cargo inh: inactive

Results for COc1ccc(OC)c2c1sc(=NC(=O)c1cccc(N3C(=O)CCC3=O)c1)n2C ?
Autophagy HCS: active; Ins promoter up: inactive; Dynein cargo inh: inactive

Results for CCN(CC)c1ccc2cc(S(=O)(=O)c3ccc(Cl)cc3)c(=O)oc2c1 ?
Insulin prom inh: inactive; Autophagy HCS: inactive; Ins promoter up: 6.96; Dynein cargo inh: inactive

How did COc1ccccc1C(=O)COC(=O)c1ccc(N(C)C)cc1 do in these assays?
Autophagy HCS: inactive; Ins promoter up: inactive; Dynein cargo inh: inactive

How did Cc1nc(NCc2ccc3c(c2)OCO3)c2nnn(Cc3ccccc3)c2n1 do in these assays?
Insulin prom inh: inactive; Autophagy HCS: active; Ins promoter up: inactive; Dynein cargo inh: inactive

Results for CCc1ccc(NC(=O)c2cc(C(C)C)on2)cc1 ?
Insulin prom inh: inactive; Autophagy HCS: inactive; Ins promoter up: 3.4; Dynein cargo inh: inactive

Results for CC(C)C(NC(=O)C(NC(=O)C1OC2OC(C)(C)OC2C2OC(C)(C)OC12)C(C)C)C(=O)O (stereo not drawn) ?
Autophagy HCS: inactive; Ins promoter up: inactive; Dynein cargo inh: inactive
